Results on 27 molecules are retold here after ChEMBL document CHEMBL3102732, “Potential antiviral lignans from the roots of Saururus chinensis with activity against Epstein-Barr virus lytic replication” (J Nat Prod, 2014).

Usually CC50 stands for the concentration giving 50% cytotoxicity. For orientation: pEC50 means the EC50 on a negative log10 scale, so that one unit is a factor of ten.

Data set [1] in a line: Cytotoxicity against human P3HR1 cells assessed as cell viability after 2 days by trypan blue staining-based light microscopy. Details: species or system P3HR-1.
Data set [2] is described as follows: Selectivity index, ratio of CC50 for human P3HR1 cells to EC50 for EBV infected in human P3HR1 cells. Details: species or system P3HR-1. The gist of the method: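 CC50: P3HR-1 cells treated or untreated with compounds, viability counted by Trypan blue exclusion under light microscope 2 days post-treatment, relative to nondrug-treated controls, CC50 from dose-response curves. EC50: TPA (20 ng/mL)/sodium butyrate (0.3 mM)-induced P3HR-1 cells, compounds added 3 h later, EBV EBNA1 DNA quantified by real-time PCR at 48 h. Ratio CC50/EC50.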

In a further data set the test system is Human gammaherpesvirus 4. The data set can be described thus: Antiviral activity against EBV infected in human P3HR1 cells assessed as inhibition of lytic viral DNA replication after 48 hrs by RT-PCR analysis. In kind it is functional, organism-based. The following applies: human gammaherpesvirus 4, P3HR-1, 48 h. The method, boiled down: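 P3HR-1 Burkitt lymphoma cells latently carrying EBV, grown in RPMI 1640 with 10% FBS, induced to lytic replication with TPA 20 ng/mL plus sodium butyrate 0.3 mM. Compounds added 3 h later across a concentration range. At 48 h post-induction, total cellular DNA purified, EBV genome copies quantified by SYBR green real-time PCR for EBNA1. Noninduced background subtracted, normalised to untreated induced cells, EC50 from dose-response curve.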

pEC50: −log10 of the molar value.

With `COc1cc([C@@H](O)[C@@H](C)Oc2ccc([C@H]3O[C@H](c4ccc(O[C@H](C)[C@H](O)c5ccc(OC)c(OC)c5)c(OC)c4)[C@H](C)[C@H]3C)cc2OC)ccc1O`, in data set [1], the CC50 at 48 h was determined as 69.5 µM. Besides, the “Ratio CC50/EC50” value in data set [2] is given as 9.2. In the data set on Human gammaherpesvirus 4, the pEC50 is 5.12.
Taken in the same sequence, the figures for `COc1cc([C@@H](O)[C@@H](C)Oc2ccc([C@@H]3O[C@H](c4ccc(O)c(OC)c4)[C@H](C)[C@H]3C)cc2OC)ccc1O` were 23.2 µM, 3.3 and 5.16.
Turning to `C=CCc1cc(OC)c(O[C@H](C)C(=O)c2cc(OC)c(OC)c(OC)c2)c(OC)c1`, the CC50 at 48 h in data set [1] was greater than 200 µM. Further, the “Ratio CC50/EC50” value in data set [2] is recorded as greater than 9.1. Further, the pEC50 in the data set on Human gammaherpesvirus 4 was 4.66.
Taken in the same sequence, the figures for `C=CCc1cc(OC)c(O[C@H](C)[C@H](O)c2cc(OC)c3c(c2)OCO3)c(OC)c1` were 50.6 µM, 4 and 4.89.
As for `COc1ccc([C@@H](O)[C@@H](C)Oc2ccc([C@H]3O[C@H](c4ccc(OC)c(OC)c4)[C@H](C)[C@H]3C)cc2OC)cc1OC`, the CC50 at 48 h in data set [1] turned out to be 110 µM. Moreover, the “Ratio CC50/EC50” value in data set [2] was 65. The pEC50 in the data set with Human gammaherpesvirus 4 was 5.77.
For `COc1ccc([C@H](O)[C@@H](C)Oc2ccc([C@H]3O[C@H](c4ccc5c(c4)OCO5)[C@H](C)[C@H]3C)cc2OC)cc1OC` [SAUCERNEOL D], the CC50 at 48 h in data set [1] turned out to be 45 µM. In addition, the “Ratio CC50/EC50” value in data set [2] stood at 41.1. Further, the pEC50 in the data set with Human gammaherpesvirus 4 is 5.96.
For the molecule `COc1ccc([C@H]2O[C@@H](c3cc(OC)c(OC)c(OC)c3)[C@H](C)[C@@H]2C)cc1OC`, the CC50 at 48 h in data set [1] came to 172 µM. The “Ratio CC50/EC50” value in data set [2] was 2.5. Besides, the pEC50 in the data set on Human gammaherpesvirus 4 is 4.17.
Take `COc1cc([C@H]2O[C@@H](c3cc(OC)c(OC)c(OC)c3)[C@H](C)[C@H]2C)cc(OC)c1OC` [EPIGRANDISIN]: in data set [1], the CC50 at 48 h was greater than 200 µM. Besides, in data set [2], the “Ratio CC50/EC50” value was greater than 8. Further, the pEC50 in the data set with Human gammaherpesvirus 4 was 4.60.
Taken in the same sequence, the figures for `COc1ccc([C@H]2O[C@@H](c3cc(OC)c(O)c(OC)c3)[C@H](C)[C@@H]2C)cc1OC` were 100 µM, 8.6 and 4.94.
Taken in the same sequence, the figures for `C=CCc1cc(OC)c(O[C@H](C)[C@H](OC(C)=O)c2cc(OC)c(OC)c(OC)c2)c(OC)c1` were 85 µM, 4 and 4.67.
For `C/C=C/c1ccc(O[C@H](C)[C@H](O)c2ccc(O)c(OC)c2)c(OC)c1`, the half-maximal cytotoxic concentration (CC50) at 48 h in data set [1] was determined as 61.3 µM. Besides, the “Ratio CC50/EC50” value in data set [2] is 2.6. Also, in the data set with Human gammaherpesvirus 4, the pEC50 was 4.62.
Taken in the same sequence, the figures for `C=CCc1cc(OC)c(O[C@H](COC(C)=O)[C@H](O)c2cc(OC)c(OC)c(OC)c2)c(OC)c1` were 194 µM, 3.7 and 4.27.
Taken in the same sequence, the figures for `COc1cc([C@@H](OC(C)=O)[C@@H](C)Oc2c(OC)cc(/C=C/CO)cc2OC)cc(OC)c1OC` were greater than 200 µM, greater than 4.2 and 4.35.
On to `COc1cc([C@H]2O[C@@H](c3cc(OC)c(OC)c(OC)c3)[C@H](C)[C@@H]2C)cc(OC)c1O`, for which the CC50 at 48 h in data set [1] was 65.8 µM. Further, the “Ratio CC50/EC50” value in data set [2] was 2.2. The pEC50 in the data set with Human gammaherpesvirus 4 was 4.53.
Taken in the same sequence, the figures for `COc1cc(C(=O)[C@@H](C)Oc2c(OC)cc(/C=C/CO)cc2OC)cc(OC)c1OC` were greater than 200 µM, greater than 2.5 and 4.10.
Taken in the same sequence, the figures for `COc1ccc([C@@H](O)[C@@H](C)Oc2ccc(C(=O)[C@H](C)[C@H](C)C(=O)c3ccc(O[C@H](C)[C@H](O)c4ccc5c(c4)OCO5)c(OC)c3)cc2OC)cc1OC` were greater than 200 µM, greater than 12.4 and 4.79.
Taken in the same sequence, the figures for `COc1cc([C@H]2O[C@@H](c3cc(OC)c4c(c3)OCO4)[C@H](C)[C@@H]2C)cc(OC)c1OC` were 55 µM, 2 and 4.56.
On to `COc1ccc([C@@H](O)[C@@H](C)Oc2ccc([C@H]3O[C@H](c4ccc(O[C@H](C)[C@H](O)c5ccc6c(c5)OCO6)c(OC)c4)[C@H](C)[C@H]3C)cc2OC)cc1O`, for which the CC50 at 48 h in data set [1] came out at 26.5 µM. In the data set on Human gammaherpesvirus 4, the pEC50 was 5.57.
As for `COc1cc([C@H]2O[C@@H](c3ccc(OC)c(OC)c3)[C@@H](C)[C@H]2C)ccc1O`, the CC50 at 48 h in data set [1] was 62.3 µM. Besides, the “Ratio CC50/EC50” value in data set [2] is 2.3. Moreover, in the data set on Human gammaherpesvirus 4, the pEC50 was 4.57.
Taken in the same sequence, the figures for `C/C=C/c1cc(OC)c(O[C@H](C)[C@H](O)c2cc(OC)c3c(c2)OCO3)c(OC)c1` were 90.3 µM, 4.2 and 4.66.
Taken in the same sequence, the figures for `C/C=C/c1cc(OC)c(O[C@H](C)[C@H](OC(C)=O)c2cc(OC)c(OC)c(OC)c2)c(OC)c1` were 76.8 µM, 3 and 4.60.
As for `COc1cc([C@@H](O)[C@@H](C)Oc2ccc([C@H]3O[C@H](c4ccc(O[C@H](C)[C@H](O)c5ccc6c(c5)OCO6)c(OC)c4)[C@H](C)[C@H]3C)cc2OC)ccc1O` [4-O-DEMETHYLMANASSANTIN B], the CC50 at 48 h in data set [1] stood at 70.8 µM. For the same molecule, the “Ratio CC50/EC50” value in data set [2] is 20.2. Also, the pEC50 with Human gammaherpesvirus 4 was 5.45.
Taken in the same sequence, the figures for `COc1cc([C@H]2O[C@@H](c3cc(OC)c(OC)c(OC)c3)[C@H](C)[C@@H]2C)cc(O)c1OC` were 32 µM, 1.9 and 4.78.
Taken in the same sequence, the figures for `COc1ccc([C@@H](O)[C@@H](C)Oc2ccc([C@H]3O[C@@]4(c5ccc(O[C@H](C)[C@H](O)c6ccc(OC)c(OC)c6)c(OC)c5)O[C@@]4(C)[C@H]3C)cc2OC)cc1OC` (relative stereo) were 64.8 µM, 4.4 and 4.84.
On to `C/C=C/c1cc(OC)c(O[C@@H](C)[C@@H](O)c2cc(OC)c(OC)c(OC)c2)c(OC)c1`, for which the CC50 at 48 h in data set [1] was found to be 77.3 µM. In addition, the “Ratio CC50/EC50” value in data set [2] came out at 3.2. In the data set on Human gammaherpesvirus 4, the pEC50 was 4.62.
For `COc1ccc([C@H]2O[C@@H](c3ccc(OC)c(OC)c3)[C@@H](C)[C@H]2C)cc1OC`, the CC50 at 48 h in data set [1] was 59.8 µM. The “Ratio CC50/EC50” value in data set [2] was 1.2. Also, in the data set with Human gammaherpesvirus 4, the pEC50 is 4.30.
Taken in the same sequence, the figures for `COc1ccc([C@@H](O)[C@@H](C)Oc2ccc([C@H]3O[C@H](c4ccc(O[C@H](C)[C@H](O)c5ccc6c(c5)OCO6)c(OC)c4)[C@H](C)[C@H]3C)cc2OC)cc1OC` [MANASSANTIN B] were greater than 200 µM, greater than 116.4 and 5.76.
